Source: PubChem
Shown are actives, neighbours in structure and some others; about 11% of the full set was active somewhere.
Diaphorase act – diaphorase activation or chemical reduction counter-screen. hit rate 0.005% among 190,000. Diaphorase/resazurin coupled assay, resorufin fluorescence, 16 min; active compounds read high; 1 = vehicle wells, 0 = NADH-free wells. AID 1229. activation factor at 20 µM;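 active = diaphorase activity raised at least twofold by the compound at 20 µM; inactive = activation factor below 2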
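Material: bacterial diaphorase enzyme (C. kluyveri); amount: enzyme 0.07 U/mL final; reagent: NADH substrate 0.114 mM plus resazurin dye 0.1 mM, final; doses: single compound dose of 20 µM, 1% DMSO final; timing: 16 min enzyme reaction, ambient temperature; measured by: fluorescence of resorufin, 544 nm excitation, 590 nm emission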
WT yeast gro inh – growth inhibition of WT yeast, mitochondrial fusion screen; mitochondrial fusion phenotypic screen, WT strain; inhibition, % at 10 µM; hit rate 2.1% among 190,000; in the data active = inhibition above about 58%; tested in S. cerevisiae
Diaph inh CS – inhibits diaphorase or chemically oxidizes, flagging diaphorase assay artifacts | hit rate 0.69% among 190,000 | inhibition, % at 20 µM | diaphorase resazurin-to-resorufin fluorescence, NADH, 16 min; bacterial (C. kluyveri) enzyme, not human;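 active = primary screen inhibition at 20 µM above a set limit, cut at about 50% in these data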
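Benchmarks: positive control wells lacking NADH, neutral wells with DMSO only. System: bacterial diaphorase enzyme (C. kluyveri). Input: 0.14 U/mL diaphorase, enzyme working solution. Detection: resorufin fluorescence, excitation 544 nm, emission 590 nm. Times: 16-min room-temperature incubation before reading.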
G6PDH counter – inhibits Leuconostoc G6PDH, flagging false hits in G6PDH-based assays; Purified L. mesenteroides G6PDH, diaphorase/resazurin coupled fluorescence, 45 min; inhibition, % at 5 µM; hit rate 0.12% among 200,000
L major viab – Leishmania major promastigote growth inhibition; hit rate 9% among 200,000; Leishmania major promastigotes, resazurin fluorescence viability; inhibition, % at 10 µM;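 note: promastigotes grown with compound for 44 hours at 28 °C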
A number is an active result. Cut-off read from the data, not from the text of the source, unless noted: active = inhibition above about 50%; inactive = the rest.

Screening O=C1c2ccccc2NC(c2cn[nH]c2-c2ccccc2)N1O (configuration not stated) returned Diaphorase act inactive, WT yeast gro inh inactive, Diaph inh CS inactive, G6PDH counter inactive and L major viab inactive.
Cc1onc(-c2c(F)cccc2Cl)c1C(=O)OCN1C(=O)c2ccccc2C1=O was read as Diaphorase act inactive, WT yeast gro inh inactive, Diaph inh CS inactive, G6PDH counter inactive and L major viab inactive.
For COc1ccc2c(c1)C(C)=CC(C)(C)N2S(=O)(=O)c1ccc(Br)cc1 the results were Diaphorase act inactive, WT yeast gro inh inactive, Diaph inh CS inactive, G6PDH counter inactive and L major viab 95.
C/C(=N\NC(=O)COc1ccc(C(C)(C)C)cc1)c1ccc(-n2ccnc2)cc1 was read as Diaphorase act inactive, WT yeast gro inh 71, Diaph inh CS inactive, G6PDH counter inactive and L major viab 52.
For S=c1[nH]ncn2c1cc1oc3ccccc3c12 the results were Diaphorase act inactive, WT yeast gro inh inactive, Diaph inh CS 51, G6PDH counter inactive and L major viab inactive.
CCCCCC(=O)O[C@]1(C(C)=O)CC[C@H]2[C@@H]3CCC4=CC(=O)CC[C@]4(C)[C@H]3CC[C@@]21C was read as Diaphorase act inactive, WT yeast gro inh 74, Diaph inh CS inactive, G6PDH counter inactive and L major viab inactive.
For COC(=O)c1sc(NC(=O)C2CCCCC2C(=O)O)c(C(=O)OC)c1C (configuration not stated) the results were Diaphorase act inactive, WT yeast gro inh inactive, Diaph inh CS inactive, G6PDH counter inactive and L major viab inactive.
Screening Cc1cccc(C(=O)N=c2c(C#N)cc3c(=O)n4cccc(C)c4nc3n2Cc2ccco2)c1 returned Diaphorase act inactive, WT yeast gro inh inactive, Diaph inh CS 60.5, G6PDH counter inactive and L major viab inactive.
For CC(=O)c1c(C)[nH]c(C(=O)CN2C(=O)NC(C)(CCC(C)C)C2=O)c1C (configuration not stated) the results were Diaphorase act inactive, WT yeast gro inh inactive, Diaph inh CS inactive, G6PDH counter inactive and L major viab inactive.
For C/C(CC(=O)Nc1ccccc1F)=N\NC(=O)Cc1ccc(Cl)cc1 the results were Diaphorase act inactive, WT yeast gro inh inactive, Diaph inh CS inactive, G6PDH counter inactive and L major viab inactive.
`Nc1c(C(=O)NCc2ccc3c(c2)OCO3)c2nc3ccccc3nc2n1CCCN1CCOCC1` gave Diaphorase act inactive, WT yeast gro inh inactive, Diaph inh CS inactive, G6PDH counter inactive and L major viab 63.
`O=[N+]([O-])c1ccccc1-c1ccc(C(=S)N2CCCC2)o1` gave Diaphorase act inactive, WT yeast gro inh inactive, Diaph inh CS 53, G6PDH counter inactive and L major viab inactive.
For COc1ccc(Br)cc1C(=O)Nc1ccccc1N1CCN(C(=O)c2ccccc2)CC1 the results were Diaphorase act inactive, WT yeast gro inh inactive, Diaph inh CS inactive, G6PDH counter inactive and L major viab 55.
COc1cnc(SCC(=O)O)[nH]c1=O was read as Diaphorase act inactive, WT yeast gro inh inactive, Diaph inh CS inactive, G6PDH counter inactive and L major viab inactive.
`CC(=O)NC1C(=O)N(C)c2ccc(Br)cc21` (configuration not stated) gave Diaphorase act inactive, WT yeast gro inh inactive, Diaph inh CS inactive, G6PDH counter inactive and L major viab inactive.
For Cc1cc(C)nc(N/N=C/c2cccc(Cl)c2)n1 the results were Diaphorase act inactive, WT yeast gro inh inactive, Diaph inh CS inactive, G6PDH counter inactive and L major viab inactive.
COc1ccccc1CNS(=O)(=O)c1c(C)[nH]c(=O)[nH]c1=O was read as Diaphorase act inactive, WT yeast gro inh inactive, Diaph inh CS inactive, G6PDH counter inactive and L major viab inactive.
For CCn1c2ccccc2c2cc(CN3CCN(S(C)(=O)=O)CC3)ccc21 the results were Diaphorase act inactive, WT yeast gro inh inactive, Diaph inh CS inactive, G6PDH counter inactive and L major viab 68.
Cc1ccc(S(=O)(=O)Nc2ccc(-c3cn4ccc(C)cc4n3)cc2)cc1 was read as Diaphorase act inactive, WT yeast gro inh inactive, Diaph inh CS inactive, G6PDH counter inactive and L major viab inactive.
C/C(=N\Nc1nc2ccccc2[nH]1)c1ccc2c(c1)OCO2 was read as Diaphorase act inactive, WT yeast gro inh inactive, Diaph inh CS inactive, G6PDH counter inactive and L major viab 101.
`Cc1ccc(NC2=C(NC(=O)c3ccccc3)C(=O)c3ccccc3C2=O)cc1Cl` gave Diaphorase act inactive, WT yeast gro inh 68, Diaph inh CS inactive, G6PDH counter inactive and L major viab 98.
For C1=CC2CC1CC2CN1CCN(c2ccccc2)CC1 (configuration not stated) the results were Diaphorase act inactive, WT yeast gro inh inactive, Diaph inh CS inactive, G6PDH counter inactive and L major viab 85.3.
NC(=O)C1CCN(CC(=O)Nc2ccccc2Sc2ccc(Cl)cc2)CC1 was read as Diaphorase act inactive, WT yeast gro inh inactive, Diaph inh CS inactive, G6PDH counter inactive and L major viab 93.
Screening Cc1cc(C(C)C)n2c(nc3ccccc32)c1C#N returned Diaphorase act inactive, WT yeast gro inh inactive, Diaph inh CS inactive, G6PDH counter inactive and L major viab inactive.
COc1cccc(Nc2nnc(SCC3CCCCO3)s2)c1 (configuration not stated) was read as Diaphorase act inactive, WT yeast gro inh inactive, Diaph inh CS inactive, G6PDH counter inactive and L major viab inactive.
Screening Cc1[nH]c2ccccc2c1N=Nc1cccc(C(=O)O)c1 returned Diaphorase act inactive, WT yeast gro inh inactive, Diaph inh CS inactive, G6PDH counter inactive and L major viab inactive.
`O=C(COC(=O)Cc1ccc(Br)cc1)NC1CCCCCC1` gave Diaphorase act inactive, WT yeast gro inh inactive, Diaph inh CS inactive, G6PDH counter inactive and L major viab inactive.
For CC1=C(C#N)C(NC(=O)c2cccc(Cl)c2)(C(F)(F)F)C(=O)N1 (configuration not stated) the results were Diaphorase act inactive, WT yeast gro inh inactive, Diaph inh CS inactive, G6PDH counter inactive and L major viab inactive.
CC(C)CC(C(=O)NCC1CCCO1)N(C(=O)Cn1nnc(-c2ccc(F)cc2)n1)c1ccccc1F (configuration not stated) was read as Diaphorase act inactive, WT yeast gro inh inactive, Diaph inh CS inactive, G6PDH counter inactive and L major viab inactive.
For O=C(N/N=C1\CCCc2ccccc21)c1ccc([N+](=O)[O-])cc1Cl the results were Diaphorase act inactive, WT yeast gro inh inactive, Diaph inh CS inactive, G6PDH counter inactive and L major viab 94.
For Cc1cccc2cc(CN(CCCN(C)C)C(=S)NCCc3ccccc3)c(=O)[nH]c12 the results were Diaphorase act inactive, WT yeast gro inh inactive, Diaph inh CS inactive, G6PDH counter inactive and L major viab 65.
`COc1ccc(-c2c(C(F)(F)F)oc3c(CN4CCN(C)CC4)c(O)ccc3c2=O)cc1` gave Diaphorase act inactive, WT yeast gro inh inactive, Diaph inh CS inactive, G6PDH counter inactive and L major viab 100.
